The source made the active and inactive calls. The rule behind the calls is not given here.
How the values were obtained:
[1] = target: T1, Metabotropic glutamate receptor 4 (Rattus norvegicus, UniProt P31423); assay: Agonist activity at rat mGlu4 receptor expressed in HEK293 cells co-transfected with G-protein alpha and EAAC1 assessed as increase in intracellular inositol phosphate accumulation after 1 hr by scintillation counting; type: functional, cell-based
Method in brief: (§1)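 Rat receptor, chimeric G-protein alpha subunit and EAAC1 electroporated into HEK293 cells and grown 24 h in polyornithine-coated plates in glutamate/glutamine-free medium. Labelled overnight with 3H-myoinositol from 6 h post-transfection. Ambient glutamate degraded with glutamate-pyruvate transaminase, then agonist applied 30 min. Lysis 1 h in cold 0.1 M formic acid. 3H-IP isolated on Dowex and counted. IP normalised to IP plus membrane radioactivity, triplicate; mean ± SEM of n experiments.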

[2] = target: Metabotropic glutamate receptor 1 (Rattus norvegicus) (UniProt P23385); assay: Agonist activity at rat mGlu1 receptor expressed in HEK293 cells; type: functional, cell-based
Method in brief: (§2)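 Receptor transiently electroporated into HEK293 cells (DMEM, 10% FCS, penicillin/streptomycin) with EAAC1 transporter, plated in 96-well plates; tested for agonist or antagonist activity coupled to PLC, read out by IP or Fluo-4 Ca2+ assays.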

[3] = target: Metabotropic glutamate receptor 5 (Rattus norvegicus) (UniProt P31424); assay: Agonist activity at rat mGlu5 receptor expressed in HEK293 cells; type: functional, cell-based; method in brief: as §2
Chain of Metabotropic glutamate receptor 5 (Rattus norvegicus) (P31424 21-1203 limits assumed): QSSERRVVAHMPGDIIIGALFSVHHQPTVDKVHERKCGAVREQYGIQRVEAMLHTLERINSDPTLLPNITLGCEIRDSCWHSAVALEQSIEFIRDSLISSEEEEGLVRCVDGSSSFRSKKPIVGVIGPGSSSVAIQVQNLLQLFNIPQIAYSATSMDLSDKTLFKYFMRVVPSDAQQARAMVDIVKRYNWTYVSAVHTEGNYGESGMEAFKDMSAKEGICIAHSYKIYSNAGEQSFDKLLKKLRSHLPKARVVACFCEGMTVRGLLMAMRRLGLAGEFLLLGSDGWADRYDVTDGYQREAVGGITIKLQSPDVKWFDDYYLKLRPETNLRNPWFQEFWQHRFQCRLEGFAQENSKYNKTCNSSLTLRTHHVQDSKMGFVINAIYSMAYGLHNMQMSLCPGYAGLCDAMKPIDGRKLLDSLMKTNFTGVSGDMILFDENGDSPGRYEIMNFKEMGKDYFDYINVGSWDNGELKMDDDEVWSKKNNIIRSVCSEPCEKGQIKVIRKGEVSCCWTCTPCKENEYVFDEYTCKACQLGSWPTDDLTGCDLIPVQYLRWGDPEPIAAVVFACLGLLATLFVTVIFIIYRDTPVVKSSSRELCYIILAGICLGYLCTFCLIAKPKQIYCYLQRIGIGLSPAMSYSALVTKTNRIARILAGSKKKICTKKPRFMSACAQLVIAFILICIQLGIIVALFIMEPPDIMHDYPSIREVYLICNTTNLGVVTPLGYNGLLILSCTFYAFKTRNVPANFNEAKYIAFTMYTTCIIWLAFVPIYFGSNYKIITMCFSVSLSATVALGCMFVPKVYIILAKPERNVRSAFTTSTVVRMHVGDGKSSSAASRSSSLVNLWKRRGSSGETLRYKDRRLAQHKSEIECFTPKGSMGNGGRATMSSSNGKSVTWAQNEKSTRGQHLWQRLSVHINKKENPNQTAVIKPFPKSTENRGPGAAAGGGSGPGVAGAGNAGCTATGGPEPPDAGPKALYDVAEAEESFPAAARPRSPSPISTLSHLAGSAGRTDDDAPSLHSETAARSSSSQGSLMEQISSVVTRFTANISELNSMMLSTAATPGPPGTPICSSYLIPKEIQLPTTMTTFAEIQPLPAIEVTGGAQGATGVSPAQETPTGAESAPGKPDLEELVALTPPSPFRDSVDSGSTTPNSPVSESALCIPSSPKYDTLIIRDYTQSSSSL

[4] = target: T2, Metabotropic glutamate receptor 6 (Rattus norvegicus, UniProt P35349); assay: Agonist activity at rat mGlu6 receptor expressed in HEK293 cells co-transfected with G-protein alpha and EAAC1 assessed as increase in intracellular calcium level after 1 hr by fluorescence microplate reader; type: functional, cell-based
T2 sequence (P35349 whole entry): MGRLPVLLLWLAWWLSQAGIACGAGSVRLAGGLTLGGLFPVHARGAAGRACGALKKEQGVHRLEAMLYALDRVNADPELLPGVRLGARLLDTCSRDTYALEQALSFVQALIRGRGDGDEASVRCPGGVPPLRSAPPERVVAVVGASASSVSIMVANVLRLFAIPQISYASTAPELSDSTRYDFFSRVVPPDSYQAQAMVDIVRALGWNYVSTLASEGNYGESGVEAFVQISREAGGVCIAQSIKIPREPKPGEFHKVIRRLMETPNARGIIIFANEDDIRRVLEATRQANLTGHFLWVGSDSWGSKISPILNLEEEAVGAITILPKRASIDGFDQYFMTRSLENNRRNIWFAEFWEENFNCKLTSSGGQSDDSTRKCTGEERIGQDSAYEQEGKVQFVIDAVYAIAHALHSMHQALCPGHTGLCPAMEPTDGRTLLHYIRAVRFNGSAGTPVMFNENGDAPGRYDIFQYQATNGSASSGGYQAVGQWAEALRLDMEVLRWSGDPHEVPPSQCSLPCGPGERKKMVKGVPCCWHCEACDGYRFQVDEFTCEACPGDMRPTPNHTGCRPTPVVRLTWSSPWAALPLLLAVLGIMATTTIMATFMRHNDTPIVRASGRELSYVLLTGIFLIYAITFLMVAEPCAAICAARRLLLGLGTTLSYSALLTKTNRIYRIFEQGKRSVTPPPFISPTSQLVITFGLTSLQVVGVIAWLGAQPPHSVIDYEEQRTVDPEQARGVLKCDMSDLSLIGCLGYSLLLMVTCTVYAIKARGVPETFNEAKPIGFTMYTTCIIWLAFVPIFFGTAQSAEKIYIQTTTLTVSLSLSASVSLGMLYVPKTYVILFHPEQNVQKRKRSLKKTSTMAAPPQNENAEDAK
Method in brief: (§3)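 HEK293 cells electroporated with rat receptor plus chimeric G-protein alpha subunit and EAAC1, grown 24 h in polyornithine-coated plates in glutamate/glutamine-free medium. Cells loaded 1 h at 37 °C with Fluo-4 AM in HBSS with 2.5 mM probenecid, washed. Agonist added after 20 s of recording. Fluorescence read at ex 485/em 525 nm over a concentration range, triplicate points. EC50 given as mean ± SEM of n experiments.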

[5] = target: T2, Metabotropic glutamate receptor 6; assay: Agonist activity at rat mGlu6 receptor expressed in HEK293 cells co-transfected with G-protein alpha and EAAC1 assessed as increase in intracellular inositol phosphate accumulation after 1 hr by scintillation counting; type: functional, cell-based; method in brief: as §1
[6] = target: Metabotropic glutamate receptor 7 (Rattus norvegicus) (UniProt P35400); assay: (§4) Agonist activity at rat mGlu7 receptor expressed in HEK293 cells co-transfected with G-protein alpha and EAAC1 assessed as increase in intracellular calcium level after 1 hr by fluorescence microplate reader; type: functional, cell-based
Chain of Metabotropic glutamate receptor 7 (Rattus norvegicus) (P35400 whole entry): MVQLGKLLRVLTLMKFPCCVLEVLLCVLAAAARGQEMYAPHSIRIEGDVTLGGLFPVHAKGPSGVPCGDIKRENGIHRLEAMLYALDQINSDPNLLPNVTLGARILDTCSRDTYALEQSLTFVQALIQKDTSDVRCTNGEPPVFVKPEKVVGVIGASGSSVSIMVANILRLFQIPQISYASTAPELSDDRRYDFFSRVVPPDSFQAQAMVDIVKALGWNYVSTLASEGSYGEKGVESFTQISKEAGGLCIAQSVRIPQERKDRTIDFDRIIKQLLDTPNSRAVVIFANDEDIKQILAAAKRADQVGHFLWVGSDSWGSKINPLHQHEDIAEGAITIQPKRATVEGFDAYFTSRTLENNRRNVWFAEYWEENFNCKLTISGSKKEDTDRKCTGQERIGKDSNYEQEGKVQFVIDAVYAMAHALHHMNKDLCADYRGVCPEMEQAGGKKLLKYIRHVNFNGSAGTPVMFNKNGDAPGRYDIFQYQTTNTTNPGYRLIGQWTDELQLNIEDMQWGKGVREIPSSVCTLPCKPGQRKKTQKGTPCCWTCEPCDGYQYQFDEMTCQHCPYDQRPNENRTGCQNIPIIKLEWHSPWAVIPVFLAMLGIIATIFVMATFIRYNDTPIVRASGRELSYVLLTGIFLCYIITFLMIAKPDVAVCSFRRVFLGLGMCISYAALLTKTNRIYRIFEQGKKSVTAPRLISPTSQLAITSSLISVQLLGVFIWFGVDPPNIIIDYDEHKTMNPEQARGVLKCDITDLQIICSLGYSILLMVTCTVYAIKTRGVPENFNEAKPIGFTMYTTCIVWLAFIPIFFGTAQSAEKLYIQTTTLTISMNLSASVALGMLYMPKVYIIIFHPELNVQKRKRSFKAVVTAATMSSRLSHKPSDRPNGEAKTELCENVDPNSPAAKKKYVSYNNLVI
Method in brief: (§5)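 Rat mGlu7 electroporated into HEK293 cells with a chimeric G-protein α subunit and EAAC1. Cells were grown 24 h on polyornithine in glutamate/glutamine-free medium, then loaded with Fluo-4 AM in HBSS with 2.5 mM probenecid for 1 h at 37 °C and washed. Agonist was added 20 s into recording, and fluorescence was read at ex 485/em 525 nm. Points were run in triplicate across a concentration series to give EC50.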

[7] = target: T3, Metabotropic glutamate receptor 8 (Rattus norvegicus, UniProt P70579); assay: (§6) Agonist activity at rat mGlu8 receptor expressed in HEK293 cells co-transfected with G-protein alpha and EAAC1 assessed as increase in intracellular calcium level after 1 hr by fluorescence microplate reader; type: functional, cell-based; method in brief: as §3
T3 sequence (P70579 whole entry): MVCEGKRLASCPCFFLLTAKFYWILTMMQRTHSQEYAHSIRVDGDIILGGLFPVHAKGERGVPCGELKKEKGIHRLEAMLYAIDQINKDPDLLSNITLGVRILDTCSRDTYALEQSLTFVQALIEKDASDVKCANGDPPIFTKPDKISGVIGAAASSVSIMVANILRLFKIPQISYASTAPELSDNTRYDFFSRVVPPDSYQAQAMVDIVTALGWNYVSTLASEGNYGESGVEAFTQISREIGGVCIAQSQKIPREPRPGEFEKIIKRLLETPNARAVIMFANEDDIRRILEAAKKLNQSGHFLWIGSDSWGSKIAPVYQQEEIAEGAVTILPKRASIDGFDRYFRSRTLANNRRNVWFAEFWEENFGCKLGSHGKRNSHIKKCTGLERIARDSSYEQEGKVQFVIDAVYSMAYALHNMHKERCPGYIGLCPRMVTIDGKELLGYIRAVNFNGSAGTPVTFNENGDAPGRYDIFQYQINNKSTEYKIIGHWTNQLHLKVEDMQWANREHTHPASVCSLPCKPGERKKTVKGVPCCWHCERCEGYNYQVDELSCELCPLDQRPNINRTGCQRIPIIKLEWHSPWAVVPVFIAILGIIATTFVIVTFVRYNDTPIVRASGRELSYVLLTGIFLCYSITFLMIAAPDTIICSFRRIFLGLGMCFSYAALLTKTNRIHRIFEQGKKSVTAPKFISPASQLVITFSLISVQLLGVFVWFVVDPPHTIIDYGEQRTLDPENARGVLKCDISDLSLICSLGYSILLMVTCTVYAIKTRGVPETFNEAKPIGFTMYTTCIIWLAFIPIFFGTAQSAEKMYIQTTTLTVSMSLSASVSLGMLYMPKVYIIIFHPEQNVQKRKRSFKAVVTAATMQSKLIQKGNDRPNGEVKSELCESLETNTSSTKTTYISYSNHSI

[8] = target: T3, Metabotropic glutamate receptor 8; assay: Agonist activity at rat mGlu8 receptor expressed in HEK293 cells co-transfected with G-protein alpha and EAAC1 assessed as increase in intracellular inositol phosphate accumulation after 1 hr by scintillation counting; type: functional, cell-based; method in brief: as §1
[9] = target: Metabotropic glutamate receptor 2 (Rattus norvegicus) (UniProt P31421); assay: Agonist activity at rat mGlu2 receptor expressed in HEK293 cells assessed as increase in intracellular calcium level at 100 uM after 1 hr by fluorescence microplate reader; type: functional, cell-based
Chain of Metabotropic glutamate receptor 2 (Rattus norvegicus) (P31421 19-872 limits assumed): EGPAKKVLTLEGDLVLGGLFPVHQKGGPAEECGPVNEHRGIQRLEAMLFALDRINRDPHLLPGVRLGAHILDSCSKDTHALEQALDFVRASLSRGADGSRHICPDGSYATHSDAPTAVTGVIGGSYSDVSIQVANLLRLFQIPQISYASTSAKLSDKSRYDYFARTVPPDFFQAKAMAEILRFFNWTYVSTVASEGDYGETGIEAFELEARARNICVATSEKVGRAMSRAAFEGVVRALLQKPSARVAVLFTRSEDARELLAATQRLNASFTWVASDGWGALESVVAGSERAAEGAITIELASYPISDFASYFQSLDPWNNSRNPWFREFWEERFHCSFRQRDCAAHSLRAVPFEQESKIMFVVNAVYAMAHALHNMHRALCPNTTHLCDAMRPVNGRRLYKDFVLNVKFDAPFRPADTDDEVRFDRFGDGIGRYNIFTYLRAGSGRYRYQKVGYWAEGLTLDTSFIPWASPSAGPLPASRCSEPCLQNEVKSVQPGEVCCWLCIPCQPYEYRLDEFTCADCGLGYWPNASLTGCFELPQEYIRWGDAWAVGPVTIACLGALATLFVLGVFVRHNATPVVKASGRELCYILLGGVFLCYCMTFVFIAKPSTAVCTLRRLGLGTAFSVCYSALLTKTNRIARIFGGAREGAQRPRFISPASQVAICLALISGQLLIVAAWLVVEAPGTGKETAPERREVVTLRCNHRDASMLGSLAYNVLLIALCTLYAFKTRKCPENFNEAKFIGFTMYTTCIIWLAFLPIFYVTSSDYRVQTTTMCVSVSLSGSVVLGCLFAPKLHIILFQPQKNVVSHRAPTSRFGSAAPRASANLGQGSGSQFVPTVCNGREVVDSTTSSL
Method in brief: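 Rat mGlu2 transiently electroporated into HEK293 cells with EAAC1. Fluo-4 AM loaded 1 h at 37 °C in HBSS with 2.5 mM probenecid. Agonist applied at 100 μM after 20 s of recording, with DCG-IV 100 μM as reference. Fluorescence read at ex 485/em 525 nm.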

[10] = target: T1, Metabotropic glutamate receptor 4; assay: (§7) Agonist activity at rat mGlu4 receptor expressed in HEK293 cells co-transfected with G-protein alpha and EAAC1 assessed as increase in intracellular calcium level after 1 hr by fluorescence microplate reader; type: functional, cell-based; method in brief: as §3
[11] = target: Metabotropic glutamate receptor 4 (Rattus norvegicus) (UniProt P31423); assay: Agonist activity at rat mGlu4 receptor expressed in HEK293 cells co-transfected with G-protein alpha and EAAC1 assessed as increase in intracellular inositol phosphate accumulation at 100 uM after 1 hr by scintillation counting; type: functional, cell-based
[12] = target: T4, Metabotropic glutamate receptor 7 (Rattus norvegicus, UniProt P35400); assay: as §4; type: functional, cell-based; method in brief: as §5
T4 sequence (P35400 whole entry): as the sequence (P35400 whole entry) above

[13] = target: T4, Metabotropic glutamate receptor 7; assay: (§8) Agonist activity at rat mGlu7 receptor expressed in HEK293 cells co-transfected with G-protein alpha and EAAC1 assessed as increase in intracellular inositol phosphate accumulation […] by scintillation counting; type: functional, cell-based
Method in brief: (§9)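 Rat mGlu7 was transiently electroporated into HEK293 cells with a chimeric Gα subunit and EAAC1 and grown in glutamate/glutamine-free medium. Cells were labelled overnight with ³H-myoinositol from 6 h post-transfection, and ambient glutamate was removed with glutamate-pyruvate transaminase. Agonist was applied for 30 min, then cells were lysed 1 h in cold 0.1 M formic acid. ³H-IP was isolated on Dowex resin and eluted with 4 M formate for scintillation counting, with IP normalised to IP plus membrane counts. Triplicate points.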

[14] = target: Metabotropic glutamate receptor 2 (Rattus norvegicus, UniProt P31421); assay: Agonist activity at rat mGlu2 receptor expressed in HEK293 cells assessed as increase in intracellular calcium level after 1 hr by fluorescence microplate reader; type: functional, cell-based; method in brief: as §3
[15] = species: Rattus norvegicus; assay: Selectivity ratio of EC50 for rat mGlu8 receptor to EC50 for rat mGlu4 receptor
[16] = target: Metabotropic glutamate receptor 7 (Rattus norvegicus) (UniProt P35400); assay: as §8; type: functional, cell-based; method in brief: as §9
[17] = target: Metabotropic glutamate receptor 4 (Rattus norvegicus) (UniProt P31423); assay: Agonist activity at rat mGlu4 receptor expressed in HEK293 cells co-transfected with G-protein alpha and EAAC1 assessed as increase in intracellular inositol phosphate accumulation […] by scintillation counting in presence of DCG4; type: functional, cell-based
[18] = target: Metabotropic glutamate receptor 8 (Rattus norvegicus) (UniProt P70579); assay: as §6; type: functional, cell-based; method in brief: as §3
Chain of Metabotropic glutamate receptor 8 (Rattus norvegicus) (P70579 whole entry): as the sequence (P70579 whole entry) above

[19] = target: Metabotropic glutamate receptor 4 (Rattus norvegicus) (UniProt P31423); assay: as §7; type: functional, cell-based; method in brief: as §3

Compound	EC50 [1] [µM]	EC50 [5] [µM]	EC50 [7] [µM]	EC50 [8] [µM]	EC50 [10] [µM]	further results
N[C@@H](CCP(=O)(O)CC(CC(=O)O)C(=O)O)C(=O)O (some centres undefined)	4.6	115	3.5	38	2.4	Activity [2]: inactive; Activity [3]: inactive; EC50 [4]: 42 µM; Activity [6]: inactive; Activity [9]: inactive
C/C(=C\C(=O)O)C(O)P(=O)(O)CC[C@H](N)C(=O)O (some centres undefined)	–	–	–	–	–	Activity [11]: inactive
NC(CP(=O)(O)CCC(=O)O)C(=O)O (centres undefined)	–	–	–	–	–	Activity [11]: inactive
N[C@@H](CCP(=O)(O)O)C(=O)O	0.096	3.3	0.3	0.24	0.13	EC50 [4]: 1 µM; EC50 [12]: 249 µM; EC50 [13]: 306 µM
N[C@@H](CCP(=O)(O)C(CC(=O)O)CP(=O)(O)O)C(=O)O (some centres undefined)	–	–	–	–	–	Activity [11]: 33%
N[C@@H](CCP(=O)(O)CC(Cl)C(=O)O)C(=O)O (some centres undefined)	3.8	–	8.3	8.1	1	Activity [2]: inactive; Activity [3]: inactive; EC50 [14]: 49 µM; EC50 [4]: 8.9 µM; EC50 [12]: > 100 µM; Activity [9]: Active; Ratio EC50 [15]: 8
N[C@@]1(C(=O)O)C[C@H](C(=O)O)[C@H](C(=O)O)C1	1.74	10.6	–	5.1	–	EC50 [13]: 280 µM
N[C@@H](CCP(=O)(O)/C=C/C(=O)O)C(=O)O	3	–	5.1	7.2	1	Activity [2]: inactive; Activity [3]: inactive; EC50 [14]: 6.7 µM; EC50 [4]: 1.1 µM; EC50 [12]: 43 µM; Activity [9]: Active
N[C@@H](CCP(=O)(O)CC(=O)O)C(=O)O	2.4	131	2.7	0.91	7.4	Activity [2]: inactive; Activity [3]: inactive; EC50 [14]: 57 µM; EC50 [4]: > 100 µM; Activity [6]: inactive; Activity [16]: inactive; Activity [9]: Active
N[C@H](CCP(=O)(O)CCC(=O)O)C(=O)O	17	99	–	58	–	–
N[C@@H](CCP(=O)(O)CCCC(=O)O)C(=O)O	11.4	> 100	18	19	8.5	Activity [2]: inactive; Activity [3]: inactive; EC50 [4]: 44 µM; Activity [6]: inactive; Activity [9]: inactive
N[C@H](C(=O)O)C1[C@@H](C(=O)O)[C@@H]1C(=O)O (some centres undefined)	–	–	–	–	–	EC50 [14]: 0.045 µM
N[C@@H](CCP(=O)(O)C(O)C1CC1C(=O)O)C(=O)O (single isomer, unassigned)	18	–	–	91	–	–
NC(CCP(=O)(O)C(CC(=O)O)C(=O)O)C(=O)O (centres undefined)	47	113	–	–	–	–
CC(CP(=O)(O)CC[C@H](N)C(=O)O)C(=O)O (some centres undefined)	12.1	–	–	53	–	–
N[C@@H](CCP(=O)(O)CC(CCO)C(=O)O)C(=O)O (some centres undefined)	–	–	76	–	20	–
NC(CCP(=O)(O)CCC(=O)O)C(=O)O (racemic)	7.1	32	–	20	–	EC50 [14]: 52 µM; Activity [9]: Active; Activity [17]: Dose-dependent effect
N[C@@H](CCCP(=O)(O)CCC(=O)O)C(=O)O	–	–	–	–	–	Activity [18]: inactive; Activity [19]: inactive
N[C@@H](CCP(=O)(O)C(CC(=O)O)C(F)(F)F)C(=O)O (some centres undefined)	26	–	–	–	–	–
N[C@@H](CCP(=O)(O)CCC(=O)O)C(=O)O	–	31	6.6	7.8	6.15	Activity [2]: inactive; Activity [3]: inactive; EC50 [4]: 6.7 µM; EC50 [12]: 89 µM
N[C@@H](CCP(=O)(O)C(O)C(=O)O)C(=O)O (some centres undefined)	–	–	2.9	–	7.2	–
N[C@@H](CCC[PH](=O)O)C(=O)O	–	–	73	–	209	–
N[C@@H](CCP(=O)(O)CCP(=O)(O)O)C(=O)O	88	–	–	48	–	–
N[C@@H](CCP(=O)(O)C(CC(=O)O)CC(=O)O)C(=O)O	114	–	–	–	–	–
N[C@@H](CCP(=O)(O)CC1CCOC1=O)C(=O)O (some centres undefined)	–	–	> 100	–	123	–
N[C@@H](CCP(=O)(O)C1COC(=O)C1)C(=O)O (some centres undefined)	–	–	> 100	–	141	–
NC(CCP(=O)(O)CCCCC(=O)O)C(=O)O (centres undefined)	–	–	–	–	–	Activity [11]: inactive
